pIC50: −log10 of the molar value.
Key:
COLO 205 = assay: Cytotoxicity against human COLO205 cells after 24 hrs by MTT assay; assay type: functional; settings: COLO 205, 24 h
Summary of the method: (§1)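 Cells kept at 37 °C in humidified 5% CO2 and seeded at 5 × 10³ cells/well the day before. They were PBS-washed, given fresh medium, then exposed to test compounds (0.1–100 µM) for 24 h. MTT (5 mg/mL in PBS) was then added for 4 h at 37 °C. Formazan was dissolved in DMSO and OD read at 570 nm. Each concentration was run in three experiments, three replicates each.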

MCF7 = assay: Cytotoxicity against human MCF7 cells after 24 hrs by MTT assay; assay type: functional; settings: MCF7, 24 h; summary of the method: as §1
[1] = molecular target: 5-lipoxygenase (Solanum tuberosum); assay: Inhibition of 5-lipoxygenase
HaCaT = assay: Cytotoxicity against human HaCaT cells at up to 100 uM after 24 hrs by MTT assay; assay type: cell-based; summary of the method: as §1

Row | Compound | pIC50 [1] | GI50 (COLO 205) [µM] | GI50 (MCF7) [µM] | Activity (HaCaT)
1 | COc1cccc(/C=C/C(=O)c2ccc(OCC=C(C)C)cc2O)c1OC | < 4.00 | > 100 | > 100 | –
2 | COc1ccc(/C=C/C(=O)c2ccc(OCC=C(C)C)cc2OCC=C(C)C)c(OC)c1OC | 4.31 | > 100 | 92 | –
3 | COc1cc(/C=C/C(=O)c2ccc(OCC=C(C)C)cc2OCC=C(C)C)cc(OC)c1OC | 5.40 | 78 | 9 | Non-toxic
4 | COc1cccc(/C=C/C(=O)c2ccc(OCC=C(C)C)cc2OCC=C(C)C)c1OC | – | 99 | 73 | –
5 | COc1ccc(/C=C/C(=O)c2ccc(OCC=C(C)C)cc2O)cc1OC | < 4.00 | > 100 | > 100 | –
6 | COc1ccc(/C=C/C(=O)c2ccc(OCC=C(C)C)cc2OCC=C(C)C)cc1 | – | 97 | 67.5 | –

Further lines, with some results ahead:

Row | pIC50 [1] | Compound | GI50 (COLO 205) [µM] | GI50 (MCF7) [µM] | Activity (HaCaT)
7 | < 4.00 | COc1ccc(/C=C/C(=O)c2ccc(OCC=C(C)C)cc2O)cc1 | > 100 | 97.5 | –
8 | < 4.00 | COc1cc(/C=C/C(=O)c2ccc(OCC=C(C)C)cc2O)cc(OC)c1OC | 96 | 81 | –
9 | < 4.00 | COc1ccc(/C=C/C(=O)c2ccc(OCC=C(C)C)cc2O)c(OC)c1OC | > 100 | > 100 | –
10 | 5.05 | COc1ccc(/C=C/C(=O)c2ccc(OCC=C(C)C)cc2OCC=C(C)C)cc1OC | 90 | 66.5 | –

Source: ChEMBL document CHEMBL1212887, “Design, synthesis, and biological evaluation of prenylated chalcones as 5-LOX inhibitors” (Bioorg Med Chem, 2010)
